In ChEMBL document CHEMBL4033784, “Discovery of 1,5-Diphenylpyrazole-3-Carboxamide Derivatives as Potent, Reversible, and Selective Monoacylglycerol Lipase (MAGL) Inhibitors” (J Med Chem, 2018):
Activity calls are given as the source filed them.

Legend:
Mus musculus [1] = assay: Effect on 2-AG level in spinal cord of oxaliplatin-induced neuropathic pain 4r5CD-1 albino mouse model at 30 mg/kg, po measured at 1 hr post last dose on day 15 by LC-MS/MS analysis; assay type: functional, organism-based
Procedure, shortened: (§1)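 Mice received oxaliplatin 2.4 mg/kg i.p. plus compound 30 mg/kg p.o. or vehicle for 14 days. On day 15 they were decapitated 1 h after the last dose. Brain and spinal cord were washed in PBS and snap-frozen. 2-AG was quantified by LC-MS/MS.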

[2] = target: Cannabinoid receptor 2 (Homo sapiens) (UniProt P34972); assay: Displacement of [3H]CP55,940 from human CB2 receptor expressed in CHOK1 cell membranes at 10 uM after 90 mins relative to control
Sequence of Cannabinoid receptor 2 (Homo sapiens) (P34972 whole entry): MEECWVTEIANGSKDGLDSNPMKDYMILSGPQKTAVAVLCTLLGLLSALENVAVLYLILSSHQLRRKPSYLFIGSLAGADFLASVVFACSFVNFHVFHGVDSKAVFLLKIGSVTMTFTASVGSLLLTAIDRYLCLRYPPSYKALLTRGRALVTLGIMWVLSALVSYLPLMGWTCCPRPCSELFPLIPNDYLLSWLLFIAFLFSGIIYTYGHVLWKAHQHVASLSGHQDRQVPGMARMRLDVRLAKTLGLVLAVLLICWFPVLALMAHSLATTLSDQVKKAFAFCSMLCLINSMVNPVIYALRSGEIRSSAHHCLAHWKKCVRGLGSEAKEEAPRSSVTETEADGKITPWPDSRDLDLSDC
Procedure, shortened: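 Membranes expressing hCB1 or hCB2 were incubated in 50 mM Tris-HCl, 2.5 mM EDTA, 5 mM MgCl2 with fatty-acid-free BSA, pH 7.4. Incubation with compound and 0.5 nM [3H]CP55,940 for 90 min at 30 °C. Nonspecific binding defined with 10 µM […]. Samples were filtered on GF/B, washed twelve times with ice-cold buffer, and radioactivity counted.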

Mus musculus [3] = assay: Antinociceptive activity in oxaliplatin-induced neuropathic pain 4r5CD-1 albino mouse model assessed as reduction in licking latency at 30 mg/kg, po treated on day 15 post oxaliplatin treatment measure at 30 to 45 mins post dose by cold plate test; assay type: functional, organism-based
Procedure, shortened: (§2)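 Male CD-1 mice (22–25 g) received oxaliplatin 2.4 mg/kg i.p. in 5% glucose on days 1-2, 5-9, 12-14. On day 15 a single p.o. dose (10 or 30 mg/kg) suspended in CMC was given. Cold plate at 4 °C ± 1 °C, 60 s cut-off, latency to first paw lick or lift timed after dosing. 10 mice per group over 2 sets, mean ± S.E.M., one-way ANOVA with Bonferroni.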

[4] = target: T1, Monoglyceride lipase (Homo sapiens) (UniProt Q99685); settings: 20 uM
T1 sequence (whole entry): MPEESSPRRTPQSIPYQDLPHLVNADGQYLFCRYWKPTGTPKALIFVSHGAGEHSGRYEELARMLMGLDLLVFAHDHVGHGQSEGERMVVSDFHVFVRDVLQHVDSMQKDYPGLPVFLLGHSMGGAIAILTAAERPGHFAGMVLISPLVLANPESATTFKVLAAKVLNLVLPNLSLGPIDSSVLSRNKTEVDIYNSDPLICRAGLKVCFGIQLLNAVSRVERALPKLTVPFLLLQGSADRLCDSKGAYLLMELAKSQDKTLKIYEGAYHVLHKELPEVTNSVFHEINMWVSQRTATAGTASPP

Mus musculus [5] = assay: Antinociceptive activity in oxaliplatin-induced neuropathic pain 4r5CD-1 albino mouse model assessed as reduction in cold allodynia at 30 mg/kg, po cotreated with oxaliplatin on day 1 to 14 measured on day 7 and 15 by cold plate test; assay type: functional, organism-based
Procedure, shortened: (§3)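 Male CD-1 mice (22–25 g) given oxaliplatin 2.4 mg/kg i.p. in 5% glucose on days 1-2, 5-9, 12-14. Compound suspended in CMC, 30 mg/kg p.o., given on the same schedule. Cold plate held at 4 °C ± 1 °C, 60 s cut-off. Latency to first hind-paw lifting or licking recorded on days 7 and 15, 24 h after the last dose. 10 mice per group over 2 sets, mean ± S.E.M.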

Mus musculus [6] = assay: Antinociceptive activity in oxaliplatin-induced 4r5CD-1 albino mouse assessed as […] pain relief at 30 mg/kg, po cotreated with oxaliplatin on day 1 to 14 measured up to 24 hrs post last on day 15 by cold plate test; assay type: functional, organism-based; procedure, shortened: as §3
Mus musculus [7] = assay: Antinociceptive activity in oxaliplatin-induced neuropathic pain 4r5CD-1 albino mouse model assessed as reduction in licking latency at 10 mg/kg, po treated on day 15 post oxaliplatin treatment measure at 30 mins post dose by cold plate test; assay type: functional, organism-based; procedure, shortened: as §2
Mus musculus [8] = assay: Effect on 2-AG level in brain of oxaliplatin-induced neuropathic pain 4r5CD-1 albino mouse model at 30 mg/kg, po measured at 1 hr post last dose on day 15 by LC-MS/MS analysis; assay type: functional, organism-based; procedure, shortened: as §1
[9] = target: T1, Monoglyceride lipase (Homo sapiens); settings: 20 uM; remark: listed apart in the source
Mus musculus [10] = assay: Antinociceptive activity in po dosed oxaliplatin-induced neuropathic pain 4r5CD-1 albino mouse model assessed as pain relief treated on day 15 post oxaliplatin treatment by cold plate test; assay type: functional, organism-based; procedure, shortened: as §2
[11] = target: T2, Fatty-acid amide hydrolase 1 (Homo sapiens) (UniProt O00519); assay: Inhibition of recombinant human FAAH using AMC arachidonoylamide as substrate at 10 uM after 30 mins by fluorescence assay relative to control
T2 sequence (whole entry): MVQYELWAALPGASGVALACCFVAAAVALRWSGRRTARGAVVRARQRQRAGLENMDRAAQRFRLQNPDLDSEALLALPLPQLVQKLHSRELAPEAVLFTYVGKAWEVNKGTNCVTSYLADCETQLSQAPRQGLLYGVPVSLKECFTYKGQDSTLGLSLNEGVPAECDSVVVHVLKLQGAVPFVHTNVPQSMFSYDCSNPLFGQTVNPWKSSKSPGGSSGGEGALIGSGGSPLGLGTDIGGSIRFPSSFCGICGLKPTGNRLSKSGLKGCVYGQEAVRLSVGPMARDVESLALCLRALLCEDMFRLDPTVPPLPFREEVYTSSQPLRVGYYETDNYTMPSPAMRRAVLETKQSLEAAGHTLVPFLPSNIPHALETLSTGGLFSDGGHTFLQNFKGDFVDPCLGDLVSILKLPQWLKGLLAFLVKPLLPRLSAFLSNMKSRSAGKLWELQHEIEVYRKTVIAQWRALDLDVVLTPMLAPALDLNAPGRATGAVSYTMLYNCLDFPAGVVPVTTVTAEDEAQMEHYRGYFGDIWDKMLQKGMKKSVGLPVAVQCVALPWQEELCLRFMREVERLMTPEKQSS
Procedure, shortened: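 Human recombinant FAAH (0.9 µg/well) in 125 mM Tris pH 9.0 with 1 mM EDTA and 0.1 mg/ml BSA at room temperature. Substrate was AMC arachidonoylamide, final 10 µM. Compound range 200–0.0128 µM. Fluorescence (ex 340/em 460 nm) read after 30 min with no-enzyme blanks subtracted. IC50 from sigmoidal dose-response fit.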

For `Cc1cccc(Cn2nc(C(=O)N3CCC(Cc4ccccc4)CC3)cc2-c2ccc(O)cc2)c1`, the Activity (Mus musculus [1]) was “inactive”, the inhibition [2] was 35% and the Activity (Mus musculus [3]) was “Active”. For the same compound, the inhibition [4] was “Active”, the Activity (Mus musculus [5]) was “Active” and the Activity (Mus musculus [6]) was “Active”. For the same compound, the Activity (Mus musculus [7]) was “Active”, the Activity (Mus musculus [8]) was “inactive” and the inhibition [9] was “Active”. The Activity (Mus musculus [10]) was “Dose-dependent effect” and the inhibition [11] was 7%.
